ChEMBL document CHEMBL4196176, “Structure-Based Design of MptpB Inhibitors That Reduce Multidrug-Resistant Mycobacterium tuberculosis Survival and Infection Burden in Vivo” (J Med Chem, 2018)

Legend:
[1] = target: T1, Phosphotyrosine protein phosphatase (Mycobacterium tuberculosis, UniProt A0A045ISB3); assay: Inhibition of Mycobacterium tuberculosis H37Rv His-tagged ptpB expressed in Escherichia coli BL21(DE3) using pNPP as substrate preincubated for 15 mins followed by substrate addition and measured after 15 mins
T1 sequence (A0A045ISB3 whole entry): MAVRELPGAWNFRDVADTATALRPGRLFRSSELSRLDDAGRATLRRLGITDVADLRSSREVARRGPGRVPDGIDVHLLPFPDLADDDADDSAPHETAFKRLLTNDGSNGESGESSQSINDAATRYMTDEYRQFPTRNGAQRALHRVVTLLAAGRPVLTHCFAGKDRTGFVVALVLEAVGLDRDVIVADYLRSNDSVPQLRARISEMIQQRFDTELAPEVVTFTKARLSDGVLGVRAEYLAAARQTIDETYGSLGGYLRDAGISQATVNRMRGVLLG

[2] = target: T2, Tyrosine-protein phosphatase non-receptor type 1 (Homo sapiens, UniProt P18031); assay: Inhibition of human PTP1B using pNPP as substrate preincubated for 15 mins followed by substrate addition and measured after 15 mins
T2 sequence (P18031 whole entry): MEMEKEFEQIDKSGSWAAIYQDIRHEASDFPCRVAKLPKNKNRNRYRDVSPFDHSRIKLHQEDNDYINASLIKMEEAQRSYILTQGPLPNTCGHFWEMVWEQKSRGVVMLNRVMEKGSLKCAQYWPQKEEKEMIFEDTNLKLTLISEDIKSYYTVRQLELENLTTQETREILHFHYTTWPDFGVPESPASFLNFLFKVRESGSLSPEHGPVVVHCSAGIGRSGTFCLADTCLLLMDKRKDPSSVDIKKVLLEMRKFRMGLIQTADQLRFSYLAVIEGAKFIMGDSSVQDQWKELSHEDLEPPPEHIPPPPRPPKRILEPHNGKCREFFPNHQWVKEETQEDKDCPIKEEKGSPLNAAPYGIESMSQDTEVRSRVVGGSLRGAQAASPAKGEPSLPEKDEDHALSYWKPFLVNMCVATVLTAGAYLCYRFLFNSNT

[3] = Selectivity ratio of IC50 for human PTP1B to IC50 for Mycobacterium tuberculosis H37Rv His-tagged ptpB
[4] = target: Dual specificity protein phosphatase 3 (Homo sapiens, UniProt P51452); assay: Inhibition of human VHR using pNPP as substrate preincubated for 15 mins followed by substrate addition and measured after 15 mins
In short: (§1)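 His-tagged MptpA/MptpB expressed in E. coli BL21(DE3); VHR and hPTP1B purified as GST fusions with the tag cleaved. 0.5 μg protein in Tris/BisTris/acetate buffer (pH 7 MptpB, 6.5 MptpA, 6 hPTP1B, 5 VHR) with compound at 0–250 μM, 15 min at room temperature. pNPP added to 0.35 mM for 15 min, quenched with NaOH, read at 405 nm against a pNP curve. No-enzyme blanks.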

J774.A1 [5] = assay: Cytotoxicity against mouse J774A.1 cells assessed as reduction in cell viability at >100 uM after 24 hrs by MTT assay; format: cell-based; conditions: j774.a1, 24 h
In short: (§2)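 MTT viability assay in J774A.1 cells seeded at 6 × 10^3/well and adhered overnight. Inhibitor in DMSO or DMSO only added for 24 h. MTT (5 mg/mL in PBS) added for 4 h, formazan dissolved in DMSO with Sorensen's glycine buffer, absorbance read at 570 nm.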

[6] = Inhibition of Mycobacterium tuberculosis H37Rv His-tagged ptpA expressed in Escherichia coli BL21(DE3) using pNPP as substrate preincubated for 15 mins followed by substrate addition and measured after 15 mins; in short: as §1
J774.A1 [7] = assay: Cytotoxicity against mouse J774A.1 cells assessed as reduction in cell viability at 50 to 150 uM after 24 hrs by MTT assay; format: cell-based; conditions: j774.a1, 24 h; in short: as §2

Chain of Dual specificity protein phosphatase 3 (P51452 whole entry, the tested form may be a part): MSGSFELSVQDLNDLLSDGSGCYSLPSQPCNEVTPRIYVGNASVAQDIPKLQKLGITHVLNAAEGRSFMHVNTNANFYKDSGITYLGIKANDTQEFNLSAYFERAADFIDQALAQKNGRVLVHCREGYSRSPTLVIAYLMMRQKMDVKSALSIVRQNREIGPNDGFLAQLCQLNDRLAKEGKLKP

Row | Structure (SMILES) | IC50 [1] | IC50 [2] | Ratio IC50 [3] | IC50 [4] | Activity (J774.A1 [5]) | IC50 [6] | Activity (J774.A1 [7])
1 | COc1cccc(-c2c(C(=O)O)noc2-c2ccccc2)c1 | 38 µM |  |  |  |  |  | 
2 | O=C(O)c1noc(-c2ccccc2)c1-c1ccccc1 | 17 µM | 100 µM | 5.9 |  |  |  | 
3 | O=C(O)c1noc(-c2ccccc2)c1-c1cccc(O)c1 | 85 µM |  |  |  |  |  | 
4 | O=C(O)c1noc(-c2ccccc2)c1-c1cccc(-c2ccc(O)c(Cl)c2)c1 | 0.9 µM | 213 µM |  | 18.7 µM | > 23% | 23.5 µM | Non-Toxic
